Assay results pooled from the literature.
Lines come from different studies, so protocols differ.
Matrix: plasma

`CCc1cc(C(=O)NC)c2nccc(N3CCc4c(cc(Cn5ccnc5)cc4-c4cn(C)nc4C(F)(F)F)C3=O)c2c1` has an AUC(0-inf) of 1280 ng·h/mL (male Sprague-Dawley rat; intravenous; 3 mg/kg).
With `C=CC(=O)N1CC2CC(n3nc(-c4ccc(C(=O)Nc5ccccn5)cc4)c4c(N)ncnc43)CC2C1` (centres unmarked) the AUC(0-t) was 908 ng·h/mL (male Wistar rat; oral; 3 mg/kg).
`CCNC(=O)c1nc(-c2ccc3[nH]c(-c4nc(C)no4)cc3c2)c(C)[nH]1` has an AUC of 10.3 µM·h (Sprague-Dawley rat; oral; 10 mg/kg).
For `COc1cc2c3c(n(CCCN4CCOCC4)c(=O)c2cc1OC)-c1cc2c(cc1C3=O)OCO2`, the AUC(0-inf) was 806 ng·h/mL (female Fischer 344 rat; intravenous; 24 mg/m²; single dose).
`N#Cc1ccc(Nc2nc(N)cc(Oc3c(F)cc(-c4ccc(C#N)cc4)cc3F)n2)cc1` has an AUC of 100 ng·h/mL (Sprague-Dawley rat; oral; 5 mg/kg).
With `N#Cc1[nH]nnc1-c1cccc(OCc2cc(C(F)(F)F)ccc2C(F)(F)F)c1` the AUC was 46400 ng·h/mL (male Sprague-Dawley rat; oral; 10 mg/kg).
The AUC(0-inf) of `CCOC(=O)[C@@]12C[C@@H]1[C@@H](n1ccc3c(NC)nc(C#Cc4ccc(Cl)s4)nc31)[C@H](O)[C@@H]2O` is reported as 38.2 ng·h/mL (male Sprague-Dawley rat; oral; 1 mg/kg).
`Cl.Clc1ccc2c(c1)nc(N1CCNCC1)n2Cc1ccccc1` has an AUC of 1.5 µM·h (rat; oral; 5 mg/kg).
With `N#Cc1[nH]nnc1-c1cc(Cl)cc(/C=C/c2cccc(C(F)(F)F)c2)c1` the AUC was 16700 ng·h/mL (male Sprague-Dawley rat; oral; 10 mg/kg).
With `Cc1noc(-c2cc3cc(-c4nc(C(=O)NCc5ccncc5)[nH]c4C)ccc3[nH]2)n1` the AUC was 11.1 µM·h (Sprague-Dawley rat; oral; 10 mg/kg).
With `O=C1N(Cc2ccccc2Cl)c2ccccc2C12NN=C(c1ccccc1)S2` (centres unmarked) the AUC was 2820 ng·h/mL (Sprague-Dawley rat; oral; 40 mg/kg).
